Converted amounts (≈) assume the structure as drawn. “And” between values parts separate entries of the source, which are not always exact repeats. Identical values can stand only once.
What was measured:
[1] = Compound was tested in vitro for antibacterial activity against Citrobacter sp 2404 strain.; assay type: functional
Procedure, shortened: (§1)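 Inocula grown on agar slants or in liquid M9 or Davis-Mingoli minimal medium for 7–16 h at 37 °C. Peptides dissolved in 50 mM potassium phosphate, pH 7.4, serially diluted 2- or 10-fold in the same buffer, filter-sterilized.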

Escherichia coli = experiment: Compound was tested in vitro for antibacterial activity against Escherichia coli CB64 strain; assay type: functional; procedure, shortened: as §1
Klebsiella pneumoniae = experiment: Compound was tested in vitro for antibacterial activity against Klebsiella pneumoniae 4200 strain.; assay type: functional; procedure, shortened: as §1
Pseudomonas aeruginosa = experiment: Compound was tested in vitro for antibacterial activity against Pseudomonas aeruginosa 647 strain.; assay type: functional
Procedure, shortened: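 Broth microdilution MIC. Inocula were pre-grown on agar slants or in M9 or Davis-Mingoli minimal medium for 7–16 h at 37 °C. Peptides were dissolved in 50 mM potassium phosphate, pH 7.4, serially diluted 2- or 10-fold, and filter-sterilised. Wells held 10^5 cfu/mL in M-9 broth with thiamine and lysine, read after 16 h at 37 °C.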

Serratia marcescens = experiment: Compound was tested in vitro for antibacterial activity against Serratia marcescens ATCC 13880 strain; assay type: functional; procedure, shortened: as §1
Enterobacter cloacae [2] = experiment: Compound was tested in vitro for antibacterial activity against Enterobacter cloacae P99 strain; assay type: functional; procedure, shortened: as §1
Salmonella enteritidis = experiment: Compound was tested in vitro for antibacterial activity against Salmonella enteritidis E497 strain.; conditions: Salmonella enterica
Providencia rettgeri = experiment: Compound was tested in vitro for antibacterial activity against Providencia rettgeri AAB-137 strain.; assay type: functional; procedure, shortened: as §1
Enterobacter cloacae [3] = experiment: Reversal of antibacterial activity by the compound, expressed as agar disc zone size with L-Ala-LL-DAP (0.0 ug/disc); assay type: functional
Enterobacter cloacae [4] = experiment: Reversal of antibacterial activity by the compound, expressed as agar disc zone size with L-Ala-LL-DAP (26 ug/disc); No zone; assay type: functional, organism-based
Enterobacter cloacae [5] = experiment: Reversal of antibacterial activity by the compound, expressed as agar disc zone size with L-Ala-LL-DAP (6.5 ug/disc); assay type: functional
Enterobacter cloacae [6] = experiment: Reversal of antibacterial activity by the compound, expressed as agar disc zone size with LL-DAP (0.19 ug/disc); assay type: functional
Enterobacter cloacae [7] = experiment: Reversal of antibacterial activity by the compound, expressed as agar disc zone size with LL-DAP (0.38 ug/disc); No zone; assay type: functional, organism-based
Enterobacter cloacae [8] = experiment: Reversal of antibacterial activity by the compound, expressed as agar disc zone size with LL-DAP (0.76 ug/disc); No zone; assay type: functional, organism-based
Enterobacter cloacae [9] = experiment: Reversal of antibacterial activity by the compound, expressed as agar disc zone size with LL-DAP (0.0 ug/disc); assay type: functional

Compound	MIC [1]	MIC (Escherichia coli)	MIC (Klebsiella pneumoniae)	MIC (Pseudomonas aeruginosa)	MIC (Serratia marcescens)	MIC (Enterobacter cloacae [2])	MIC (Salmonella enteritidis)	MIC (Providencia rettgeri)	Zone size (Enterobacter cloacae [3])	Zone size (Enterobacter cloacae [4])	Zone size (Enterobacter cloacae [5])	Zone size (Enterobacter cloacae [6])	Zone size (Enterobacter cloacae [7])	Zone size (Enterobacter cloacae [8])	Zone size (Enterobacter cloacae [9])
NC(CCCCC(=O)O)C(=O)O (centres undefined)	> 1000 µg/mL	> 1000 µg/mL	500 µg/mL (≈ 2850 µM)	> 1000 µg/mL	> 1000 µg/mL	> 1000 µg/mL	> 1000 µg/mL								
CC(N)C(=O)NCCP(=O)(O)O (centres undefined) [ALAFOSALIN]	25 µg/mL (≈ 127 µM)	< 0.1 µg/mL	1.6 µg/mL (≈ 8.16 µM)	> 100 µg/mL	1.6 µg/mL (≈ 8.16 µM)	100 µg/mL (≈ 510 µM)	50 µg/mL (≈ 255 µM)	> 100 µg/mL							
N[C@@H](CCCCC(=O)O)C(=O)N1CCC[C@H]1C(=O)O	> 1000 µg/mL	> 1000 µg/mL	16 µg/mL (≈ 58.8 µM)		> 1000 µg/mL	8 µg/mL (≈ 29.4 µM)	> 1000 µg/mL	4 µg/mL (≈ 14.7 µM)							

Further lines, with some results ahead:

MIC [1]	MIC (Escherichia coli)	MIC (Klebsiella pneumoniae)	MIC (Pseudomonas aeruginosa)	MIC (Serratia marcescens)	MIC (Enterobacter cloacae [2])	MIC (Salmonella enteritidis)	MIC (Providencia rettgeri)	Compound	Zone size (Enterobacter cloacae [3])	Zone size (Enterobacter cloacae [4])	Zone size (Enterobacter cloacae [5])	Zone size (Enterobacter cloacae [6])	Zone size (Enterobacter cloacae [7])	Zone size (Enterobacter cloacae [8])	Zone size (Enterobacter cloacae [9])
8 µg/mL (≈ 32.5 µM)	16 µg/mL (≈ 65 µM)	16 µg/mL (≈ 65 µM)	1000 µg/mL (≈ 4060 µM)	8 µg/mL (≈ 32.5 µM)	4 µg/mL (≈ 16.2 µM)	16 µg/mL (≈ 65 µM)	4 µg/mL (≈ 16.2 µM)	C[C@H](N)C(=O)N[C@@H](CCCCC(=O)O)C(=O)O							
2 µg/mL (≈ 8.12 µM)	2 µg/mL (≈ 8.12 µM)	8 µg/mL (≈ 32.5 µM)	> 1000 µg/mL	2 µg/mL (≈ 8.12 µM)	4 µg/mL (≈ 16.2 µM)	8 µg/mL (≈ 32.5 µM)	< 1 µg/mL	C[C@H](NC(=O)[C@@H](N)CCCCC(=O)O)C(=O)O							
250 µg/mL (≈ 788 µM)	31 µg/mL (≈ 97.7 µM)	1000 µg/mL (≈ 3150 µM)		16 µg/mL (≈ 50.4 µM)	63 µg/mL (≈ 199 µM)	2 µg/mL (≈ 6.3 µM)	125 µg/mL (≈ 394 µM)	C[C@H](N)C(=O)N[C@@H](C)C(=O)N[C@@H](CCCCC(=O)O)C(=O)O	25 mm	No zone	9 mm and 15 mm	17 mm and 21 mm	No zone	No zone	25 mm
250 µg/mL (≈ 918 µM)	500 µg/mL (≈ 1840 µM)	63 µg/mL (≈ 231 µM)		> 1000 µg/mL	250 µg/mL (≈ 918 µM)	> 1000 µg/mL	250 µg/mL (≈ 918 µM)	O=C(O)CCCC[C@H](NC(=O)[C@@H]1CCCN1)C(=O)O							

Source: ChEMBL document CHEMBL1123511, “Peptides of 2-aminopimelic acid: antibacterial agents that inhibit diaminopimelic acid biosynthesis” (1986)
